Measurements published in ChEMBL document CHEMBL1129786, “Ryanodine action at calcium release channels. 1. importance of hydroxyl substituents” (J Med Chem, 1996).

Legend:
Rattus norvegicus [1] = species on record: Rattus norvegicus; experiment: Potency relative to ryanodine inhibiting rat ventricular muscle strip contractility.; type: functional, Muscle tissue
Method in brief: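 Right ventricular muscle strips from rat suspended in Krebs-Henseleit solution at 30 °C, aerated O2-CO2 95:5; resting tension 0.5 g. Contraction evoked by electrical stimulation was recorded and its inhibition measured. IC50 values are expressed relative to ryanodine; three to five experiments.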

Rattus norvegicus [2] = species on record: Rattus norvegicus; experiment: Inhibition of rat ventricular muscle strip contractility.; type: functional; settings: Muscle tissue
Method in brief: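 Rat right ventricular muscle strips were held in water-jacketed baths of Krebs-Henseleit solution at 30 °C, aerated with O2-CO2 (95:5), at 0.5 g resting tension. Contraction was evoked by electrical stimulation and recorded on a polygraph. IC50 was taken from inhibition of contraction, using three to five experiments.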

`C=C1CCC23OB(CC)OC45C(OC(=O)c6ccc[nH]6)C(=C(C)C)C6(C)C(O)(CC24C)OC3(C1O)C65O` (centres undefined) gave a Potency (Rattus norvegicus [1]) of 26.
With `C=C1CCC23OB(C)OC45C(OC(=O)c6ccc[nH]6)C(O)(C(C)C)C6(C)C(O)(CC24C)OC3(C1O)C56O` (centres undefined) the Potency (Rattus norvegicus [1]) was 100.
In the case of `CC1CCC2(O)C3(OC4(O)CC2(C)C2(O)C(OC(=O)c5ccc[nH]5)C(O)(C(C)C)C4(C)C23)C1O` (centres undefined), the Potency (Rattus norvegicus [1]) is reported as 64.
For `C=C1CCC23OB(O)OC45C(OC(=O)c6ccc[nH]6)C(O)(C(C)C)C6(C)C(O)(CC24C)OC3(C1O)C56O` (centres undefined), the Potency (Rattus norvegicus [1]) was 28.
In the case of `CC1CCC2(O)C3(C)CC4(O)OC2(C1O)C1(O)C3(O)C(OC(=O)c2ccc[nH]2)C2(OC2(C)C)C41C` (stereo in doubt; 26), the Potency (Rattus norvegicus [1]) is reported as 3.4.
With `C=C1CCC23OB(c4ccsc4)OC45C(OC(=O)c6ccc[nH]6)C(O)(C(C)C)C6(C)C(O)(CC24C)OC3(C1O)C56O` (centres undefined) the Potency (Rattus norvegicus [1]) was 52.
Compound `C=C1CCC2(O)C3(C)CC4(O)OC2(C1O)C1(O)C3(O)C(OC(=O)c2cccn2C)C(O)(C(C)C)C41C` (centres undefined) has a Potency (Rattus norvegicus [1]) of 100.
Work on `CC1CCC2(O)C3(C)CC4(O)OC2(C1O)C1(O)C3(O)C(OC(=O)c2ccc[nH]2)C(O)(C(C)(C)O)C41C` (centres undefined) yielded a Potency (Rattus norvegicus [1]) of 26.
Compound `CC1CCC2(O)C3(C)CC4(O)OC2(C1O)C1(O)C3(O)C(OC(=O)c2ccc[nH]2)C2(OC2(C)C)C41C` (stereo in doubt; 25) has a Potency (Rattus norvegicus [1]) of 24.
`CONC12C(OC(=O)c3ccc[nH]3)C(O)(C(C)C)C3(C)C1C14OC3(O)CC2(C)C1(O)CCC(C)C4O` (centres undefined) was tested, and the Potency (Rattus norvegicus [1]) was <1.1.
`CC1CCC2(O)C3(C)CC4(O)OC2(C1O)C1(O)C3(O)C(OC(=O)c2ccc[nH]2)C(O)(C(C)C)C41C` (centres undefined) showed an IC50 (Rattus norvegicus [2]) of 34 nM and a Potency (Rattus norvegicus [1]) of 100.
Compound `CC1CCC2(O)C3(OC4(O)CC2(C)C2(NO)C(OC(=O)c5ccc[nH]5)C(O)(C(C)C)C4(C)C23)C1O` (centres undefined) has a Potency (Rattus norvegicus [1]) of 4.9.
For `C=C1CCC2(O)C3(C)CC4(O)OC25C1OP(=O)(NC)OC51C3(O)C(OC(=O)c2ccc[nH]2)C(O)(C(C)C)C41C` (centres undefined), the Potency (Rattus norvegicus [1]) was <3.5.
